Screening results deposited in PubChem by The Scripps Research Institute Molecular Screening Center.
Hits are enriched below; roughly 1.2% of the tested compounds scored in any of these assays.
NS3 helicase inh – HCV NS3 helicase inhibition | NS3 helicase DNA unwinding, Cy5 molecular beacon fluorescence | inhibition, % at 10.9 µM | actives 0.56% (n = 290,000) | AID 1800;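 active = inhibition above the mean of all tested compounds plus 3 SD, set per campaign, cut at about 35% in these data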
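System: NS3 helicase fragment of HCV / Schedule: 1 h at 25 °C / Control set: DMSO alone as 0% and 110 µM thioflavine S as 100% / Reagent: Cy5/quencher beacon DNA duplex and ATP to start / Technique: Cy5 fluorescence / Replication: singlicate / Evaluation: % inhibition of end-to-start signal ratio versus controls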
core dimer inh – HCV core protein dimerization inhibition. TR-FRET GST/Flag-core106 dimerization, 1536-well. inhibition, % at 5 µM. actives 0.33% (n = 300,000). AID 1899;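 active = inhibition above the mean of all tested compounds plus 3 SD, set per screening campaign, cut at about 45% in these data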
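Assay system – GST-tagged and Flag-tagged HCV core protein residues 1-106 · Quantity – core106 proteins, GST 13.5 nM and Flag 17 nM · Benchmarks – unlabelled core106 and no-GST-core106 wells · Read-out basis – percent inhibition of core106 dimerization signal · Detection – time-resolved FRET, ex 340 nm, em 617 and 671 nm · Schedule – 4 h at 22.5 °C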
EBNA-1 inh – blocks EBNA-1 binding to DNA. EBNA-1 DNA binding, fluorescence polarization. inhibition, % at 14.8 µM. actives 0.34% (n = 300,000). AID 1950; in the data active = inhibition above about 28%
ZTA counter – blocks Epstein-Barr virus ZTA, an EBNA-1 counter-screen; ZTA-DNA binding, fluorescence polarization; inhibition, % at 11 µM; actives 0.15% (n = 320,000); AID 2234; in the data active = inhibition above about 33%
Target sequence (P03206 whole entry, looked up): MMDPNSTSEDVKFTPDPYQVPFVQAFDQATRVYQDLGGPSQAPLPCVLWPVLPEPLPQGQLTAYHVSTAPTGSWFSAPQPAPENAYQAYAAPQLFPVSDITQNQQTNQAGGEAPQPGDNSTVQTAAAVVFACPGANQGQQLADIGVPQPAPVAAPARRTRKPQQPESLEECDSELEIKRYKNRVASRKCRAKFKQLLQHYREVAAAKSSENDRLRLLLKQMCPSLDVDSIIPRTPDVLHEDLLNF
ZTA inh confirm – EBV ZTA DNA binding inhibition, confirmation; shares compounds with ZTA counter; Zta-ZRE DNA binding, fluorescence polarization; inhibition, % at 11.1 µM; actives 30% (n = 320); AID 2361;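 active = mean inhibition across triplicate runs above the hit threshold derived for the original primary screen, cut at about 33% in these data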
EBNA-1 counter – blocks EBNA-1 DNA binding in ZTA counter-screen. 320 tested, under 10 active. AID 2362. inhibition, % at 14.8 µM. fluorescence polarization. shares compounds with ZTA counter; call rule not given here
Hits are given with their value.

What do the screens show for `COc1ccc(C2=[N+](C)CCn3cccc32)c(OC)c1`?
NS3 helicase inh: inactive; core dimer inh: inactive; EBNA-1 inh: inactive; ZTA counter: 33; ZTA inh confirm: inactive; EBNA-1 counter: inactive

How did O=C(NNC(=S)Nc1ccccc1Cl)c1ccccc1Br do in these assays?
NS3 helicase inh: inactive

Results for COc1ccc(C(=O)CSc2cc(C)nc(SCC(=O)c3ccc(C)cc3)n2)cc1 ?
NS3 helicase inh: inactive; core dimer inh: inactive; EBNA-1 inh: inactive; ZTA counter: inactive

How did C/C=C\C=C\C(=O)N1CC2(CC(c3cccc(NC(=O)CC)c3)=NO2)C[C@H]1C(N)=O (stereo partly drawn) do in these assays?
core dimer inh: 48; EBNA-1 inh: inactive; ZTA counter: 35; ZTA inh confirm: inactive; EBNA-1 counter: inactive

Results for N#Cc1c(N2CCCC2)nc(N)c2c(N)nc(N3CCCC3)cc12 ?
NS3 helicase inh: inactive; core dimer inh: inactive; EBNA-1 inh: inactive; ZTA counter: 60; ZTA inh confirm: 55; EBNA-1 counter: inactive

What do the screens show for `C#CCOCCOCCOCCNc1nc(N2CCN(C(=O)CCCCCCCCCCNC(=O)Cn3cc(CCCCCN)nn3)CC2)nc(N2CCN(C(=O)CCCCCCCCCCNC(=O)Cn3cc(C[C@@H](C)O)nn3)CC2)n1`?
core dimer inh: inactive; EBNA-1 inh: inactive; ZTA counter: 46; ZTA inh confirm: inactive; EBNA-1 counter: inactive

Results for O=C(Nc1cc(S(=O)(=O)N2CCOCC2)ccc1N1CCOCC1)c1ccc(Cl)nc1 ?
NS3 helicase inh: inactive; core dimer inh: inactive; EBNA-1 inh: inactive; ZTA counter: 34; ZTA inh confirm: inactive; EBNA-1 counter: inactive

Results for Cc1ccc(C(C(=O)NC2CCCC2)N(Cc2ccc3c(c2)OCO3)C(=O)c2snc(C(N)=O)c2N)cc1 (stereo not drawn) ?
NS3 helicase inh: inactive; core dimer inh: inactive; EBNA-1 inh: inactive; ZTA counter: 57; ZTA inh confirm: inactive; EBNA-1 counter: inactive

How did COc1ccc(-c2cc(C(=O)O)c3ccccc3n2)c(OC)c1 do in these assays?
NS3 helicase inh: inactive; core dimer inh: inactive; EBNA-1 inh: inactive; ZTA counter: inactive

Results for CCOC(=O)Cn1ccc(-c2ccccc2)c(C#N)c1=O ?
NS3 helicase inh: inactive; core dimer inh: inactive; EBNA-1 inh: inactive; ZTA counter: inactive

What do the screens show for `COc1ccc(NC(=S)Nc2ccc3nsnc3c2)cc1`?
NS3 helicase inh: inactive; core dimer inh: inactive; EBNA-1 inh: inactive; ZTA counter: 38; ZTA inh confirm: inactive; EBNA-1 counter: inactive

What do the screens show for `CCOc1ccc(NC(=S)Nc2ccc3nsnc3c2)cc1`?
NS3 helicase inh: inactive; core dimer inh: inactive; EBNA-1 inh: inactive; ZTA counter: 67; ZTA inh confirm: inactive; EBNA-1 counter: inactive

Results for C#CCOCCOCCOCCNc1nc(N2CCOCC2)nc(N2CCN(C(=O)[C@H](CCCCN)n3cc([C@@H](N)CO)nn3)CC2)n1 ?
NS3 helicase inh: inactive; core dimer inh: inactive; EBNA-1 inh: inactive; ZTA counter: 168; ZTA inh confirm: inactive; EBNA-1 counter: inactive

Results for Nc1nc(Nc2ccccc2F)sc1C(=O)c1ccccc1 ?
NS3 helicase inh: inactive; core dimer inh: inactive; EBNA-1 inh: inactive; ZTA counter: 52; ZTA inh confirm: inactive; EBNA-1 counter: inactive

What do the screens show for `CCCCCCCCCCCCCCCC[N+](C)(C)CCN(Cc1ccc(OC)cc1)c1ncccn1`?
core dimer inh: inactive; EBNA-1 inh: inactive; ZTA counter: 35; ZTA inh confirm: 77; EBNA-1 counter: inactive

What do the screens show for `Cc1noc(C)c1CSCC(=O)Nc1nc2c(F)cc(F)cc2s1`?
ZTA counter: inactive

How did OCCC1CN(Cc2cnc(N3CCOCC3)s2)CCN1C1CCCC1 (stereo not drawn) do in these assays?
NS3 helicase inh: inactive; core dimer inh: inactive; EBNA-1 inh: inactive; ZTA counter: inactive

What do the screens show for `Cc1csc(NC(=O)NCC2CCCC(CNC(=O)Nc3nc(C)cs3)C2)n1` (stereo not drawn)?
NS3 helicase inh: inactive; core dimer inh: inactive; EBNA-1 inh: inactive; ZTA counter: inactive

What do the screens show for `C#CCOCCOCCOCCNc1nc(N2CCN(C(=O)CCCCCCCCCCNC(=O)[C@@H](CCC(=O)O)n3cc(CCCCCN)nn3)CC2)nc(N2CCN(C(=O)CCCCCCCCCCNC(=O)[C@H](CO)n3cc(CCCCCN)nn3)CC2)n1`?
core dimer inh: inactive; EBNA-1 inh: inactive; ZTA counter: 37; ZTA inh confirm: inactive; EBNA-1 counter: inactive

What do the screens show for `CC(C)N(C(=O)Nc1ccc2nsnc2c1)C(C)C`?
NS3 helicase inh: inactive; core dimer inh: inactive; EBNA-1 inh: inactive; ZTA counter: 74; ZTA inh confirm: inactive; EBNA-1 counter: inactive

What do the screens show for `O=C(CN1C(=O)/C(=C/c2ccco2)SC1=S)Nc1ccc(C(=O)O)c(O)c1`?
NS3 helicase inh: inactive; core dimer inh: inactive; EBNA-1 inh: inactive; ZTA counter: 57; ZTA inh confirm: inactive; EBNA-1 counter: inactive

How did CCCCNC(=S)N1CCN(C(c2ccccc2)c2ccccc2)CC1 do in these assays?
NS3 helicase inh: inactive; core dimer inh: inactive; EBNA-1 inh: inactive; ZTA counter: 43; ZTA inh confirm: inactive; EBNA-1 counter: inactive

What do the screens show for `COc1ccccc1CNC(=O)CSC(=S)N1CCCC1`?
core dimer inh: inactive; EBNA-1 inh: inactive; ZTA counter: inactive

Results for C#CCOCCOCCOCCNc1nc(N2CCN(C(=O)CCCCCCCCCCNC(=O)[C@@H](CCSC)n3cc(CCO)nn3)CC2)nc(N2CCN(C(=O)CCCCCCCCCCNC(=O)[C@H](CCCN=C(N)N)n3cc(C[C@@H](C)CC)nn3)CC2)n1 ?
core dimer inh: inactive; EBNA-1 inh: inactive; ZTA counter: 141; ZTA inh confirm: 62; EBNA-1 counter: inactive

What do the screens show for `Cc1csc(NC(=O)c2ccc(S(=O)(=O)N3CCN(C)CC3)cc2)n1`?
NS3 helicase inh: inactive; core dimer inh: inactive; EBNA-1 inh: inactive; ZTA counter: inactive

How did COc1ccc(N(C)S(=O)(=O)c2cccc(C(=O)NCc3ccc(C)cc3)c2)cc1 do in these assays?
ZTA counter: inactive

Results for O=C(CCCN1C(=O)/C(=C\c2ccco2)SC1=S)Nc1ccc(O)cc1C(=O)O ?
NS3 helicase inh: inactive; core dimer inh: inactive; EBNA-1 inh: inactive; ZTA counter: 53; ZTA inh confirm: inactive; EBNA-1 counter: inactive

How did C#CCOCCOCCOCCNc1nc(N2CCN(C(=O)CCCCCCCCCCNC(=O)[C@@H](CCC(=O)O)n3cc(CCCCCN)nn3)CC2)nc(N2CCN(C(=O)CCCCCCCCCCNC(=O)[C@H](CCCCN)n3cc(C[C@@H](C)CC)nn3)CC2)n1 do in these assays?
core dimer inh: inactive; EBNA-1 inh: inactive; ZTA counter: 54; ZTA inh confirm: inactive; EBNA-1 counter: inactive
